This passage reports Activity and inhibition results from ChEMBL document CHEMBL3091455, “Dimethylaminopyridine derivatives of lupane triterpenoids cause mitochondrial disruption and induce the permeability transition” (Bioorg Med Chem, 2013).

Activity calls are given as the source filed them. The rule behind the calls is not given here.

For series [1], the system named is MCF7. The series can be described thus: Induction of mitochondrial depolarization in human estrogen-sensitive MCF7 cells at 1 ug/ml after 48 hrs by MitoTracker Red staining. Format: functional, cell-based. Put shortly:
(§1)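 Cells grown in DMEM with 10% FBS at 37 °C, 5% CO₂, seeded on coverslips, attached 24 h. Then 1 µg/ml compound for 48 h. MitoTracker Red CMXRos 7.3 nM added for the final 30 min. Cells fixed in cold methanol at −20 °C overnight and imaged by epifluorescence with a 63× objective. Three independent experiments.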

Series [2] is filed under the species Rattus norvegicus. Briefly: Effect on electron transport protein complex 2 in Wistar-Han rat liver mitochondria using succinate as substrate assessed as ADP-induced depolarization at 6 ug/mg relative to control.
Series [3] is filed under the species Rattus norvegicus. Briefly: Effect on electron transport protein complex 1 in Wistar-Han rat liver mitochondria using glutamate/malate as substrate assessed as phosphorylative lag phase at 6 ug/mg relative to control. Put shortly: (§2)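 Membrane potential recorded by TPP⁺ electrode, 1 mg rat liver mitochondria, 30 °C, pH 7.2 sucrose/KCl medium with 3 μM TPP⁺. Compound (3 or 6 µg/mg protein) given 1 min before glutamate/malate (5/2.5 mM) or succinate (5 mM) + 3 µM rotenone. Lag phase follows the ADP pulse (125 nmol/mg protein).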

Series [4] is filed under the species Rattus norvegicus. Briefly: Inhibition of electron transport protein complex 1/2 in Wistar-Han rat liver mitochondria using glutamate/malate and succinate as substrate assessed as decrease of respiratory control ratio at 6 ug/mg. Put shortly:
(§3)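 Compound (3 or 6 µg/mg protein) preincubated 1 min, then 10 mM glutamate/5 mM malate or 5 mM succinate + 3 µM rotenone. ADP 187.5 nmol/mg protein; oligomycin 1 µg; FCCP 1 µM. RCR = state 3/state 4; ADP/O per Chance and Williams. Expressed as % control, means ± SEM, three preparations.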

Series [5] is filed under the species Rattus norvegicus. The series can be described thus: Effect on electron transport protein complex 1 in Wistar-Han rat liver mitochondria using glutamate/malate as substrate assessed as mitochondrial transmembrane electric potential at 3 ug/mg relative to control.
Series [6] is filed under the species Rattus norvegicus. Briefly: Effect on electron transport protein complex 1 in Wistar-Han rat liver mitochondria using glutamate/malate as substrate assessed as mitochondrial transmembrane electric potential at 6 ug/mg relative to control.
Series [7] deals with Hs-578T. Briefly: Induction of mitochondrial depolarization in human estrogen-insensitive Hs578T cells at 1 ug/ml after 48 hrs by MitoTracker Red staining. Format: functional, cell-based. Put shortly:
as §1

The species entered for series [8] is Rattus norvegicus. Briefly: Effect on electron transport protein complex 2 in Wistar-Han rat liver mitochondria using succinate as substrate assessed as phosphorylative lag phase at 3 ug/mg relative to control. Put shortly:
as §2

The species named for series [9] is Rattus norvegicus. The series can be described thus: Effect on electron transport protein complex 1 in Wistar-Han rat liver mitochondria using glutamate/malate as substrate assessed as phosphorylative lag phase at 3 ug/mg relative to control. Put shortly:
as §2

Series [10] is filed under the species Rattus norvegicus. The series can be described thus: Effect on electron transport protein complex 1 in Wistar-Han rat liver mitochondria using glutamate/malate as substrate assessed as ADP-induced depolarization at 6 ug/mg relative to control.
The species entered for series [11] is Rattus norvegicus. The series can be described thus: Effect on electron transport protein complex 2 in Wistar-Han rat liver mitochondria using succinate as substrate assessed as phosphorylative lag phase at 6 ug/mg relative to control. Put shortly: as §2
The species named for series [12] is Rattus norvegicus. The series can be described thus: Effect on electron transport protein complex 1 in Wistar-Han rat liver mitochondria using glutamate/malate as substrate assessed as ADP-induced depolarization at 3 ug/mg relative to control.
The species entered for series [13] is Rattus norvegicus. Briefly: Effect on electron transport protein complex 2 in Wistar-Han rat liver mitochondria using succinate as substrate assessed as mitochondrial transmembrane electric potential at 3 ug/mg relative to control.
For series [14], the species on record is Rattus norvegicus. The series can be described thus: Inhibition of electron transport protein complex 1/2 in Wistar-Han rat liver mitochondria using glutamate/malate and succinate as substrate assessed as increase of state 3 and 4 mitochondrial oxygen consumption at 3 to 6 ug/mg. Put shortly: as §3
Series [15] is filed under the species Rattus norvegicus. The series can be described thus: Effect on electron transport protein complex 2 in Wistar-Han rat liver mitochondria using succinate as substrate assessed as ADP-induced depolarization at 3 ug/mg relative to control.
Series [16] is filed under the species Rattus norvegicus. Briefly: Effect on electron transport protein complex 2 in Wistar-Han rat liver mitochondria using succinate as substrate assessed as mitochondrial transmembrane electric potential at 6 ug/mg relative to control.
For series [17], the system named is BJ. The series can be described thus: Induction of mitochondrial depolarization in human BJ cells at 1 ug/ml after 48 hrs by MitoTracker Red staining. Format: cell-based. Put shortly:
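BJ normal human fibroblasts grown as monolayers in DMEM with 10% FBS, 37 °C, 5% CO2. Seeded on glass coverslips, attached 24 h, then exposed to compound (1 µg/ml) for 48 h. MitoTracker Red CMXRos (7.3 nM) added 30 min before end at 37 °C in dark. Methanol-fixed at -20 °C overnight, imaged by epifluorescence (63× objective). Three independent experiments.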

The species entered for series [18] is Rattus norvegicus. Briefly: Inhibition of electron transport protein complex 1/2 in Wistar-Han rat liver mitochondria using glutamate/malate and succinate as substrate assessed as increase of passive flux of protons through mitochondrial inner membrane at 3 to 6 ug/mg.
Series [19] is filed under the species Rattus norvegicus. Briefly: Increase of calcium-induced mitochondrial permeability transition in Wistar-Han rat liver mitochondria assessed as mitochondrial transmembrane electric potential after 2 mins. Format: functional. Put shortly:
(§4)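 TPP⁺ electrode, 30 °C, 1 mg rat liver mitochondria in 1 ml 200 mM sucrose, 10 mM Tris-MOPS pH 7.2, 10 µM EGTA, 1 mM KH₂PO₄, 3 µM rotenone, 3 µM TPP⁺. Compound incubated with mitochondria 2 min (legend), then 5 mM succinate. Calcium 30–60 nmol pulses, depending on preparation. Controls: 1 µM cyclosporin A pre-incubated; FCCP.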

The species named for series [20] is Rattus norvegicus. Briefly: Inhibition of electron transport protein complex 1/2 in Wistar-Han rat liver mitochondria using glutamate/malate and succinate as substrate assessed as decrease of FCCP-induced respiration at 3 to 6 ug/mg. Put shortly: as §3
Series [21] is filed under the species Rattus norvegicus. The series can be described thus: Effect on calcium-induced mitochondrial swelling in Wistar-Han rat liver mitochondria assessed as mitochondrial transmembrane electric potential after 2 mins. Format: functional. Put shortly: as §4
The species named for series [22] is Rattus norvegicus. The series can be described thus: Inhibition of electron transport protein complex 1/2 in Wistar-Han rat liver mitochondria using glutamate/malate and succinate as substrate assessed as decrease of ADP/O ratio at 3 to 6 ug/mg. Put shortly: as §3

On to `C=C(C[n+]1ccc(N(C)C)cc1)[C@@H]1CC[C@]2(C(=O)O)CC[C@]3(C)[C@H](CC[C@@H]4[C@@]5(C)CC[C@H](O)C(C)(C)[C@@H]5CC[C@]43C)[C@@H]12.[Br-]`, for which the result in series [1] and in series [7] was inactive. The Activity was found to be 13.8% in series [2]; 63.3% in series [3]; 229 mV in series [5]; 229 mV in series [6]; 40.3% in series [8]; 51% in series [9]. In addition, the Activity in [10] amounted to 13.5%; in series [11], 57%; in series [12] it was 19.5%; in series [13], 228 mV; in [15], 22.4%; in series [16], 228 mV. Besides, in [17], the Activity result is listed as “Non-toxic”. Further, in series [4], the inhibition entry is “Active”. The inhibition entry in series [14] is “inactive”.
Turning to `C=C(C)[C@@H]1CC[C@]2(COC(=O)C[n+]3ccc(N(C)C)cc3)CC[C@]3(C)[C@H](CC[C@@H]4[C@@]5(C)CC[C@H](OC(=O)C[n+]6ccc(N(C)C)cc6)C(C)(C)[C@@H]5CC[C@]43C)[C@@H]12.[Br-].[Br-]`, the outcome in [1], in series [19] and in series [7] was Active. The Activity worked out at 27.7% in series [2]; 46% in [3]; 225 mV in series [5]; 225 mV in series [6]; 38.3% in series [8]; 36.8% in series [9]. In addition, the Activity in series [10] came out at 20.3%; in series [11], 40%; in [12], 23.4%; in series [13] it was 232 mV; in [15], 30.6%; in series [16], 229 mV. Moreover, in series [17], the Activity result is “Toxic”. Also, the inhibition entry in [18] and in series [20] was “Active” each time. Moreover, the result in series [21] was inactive.
As for `C=C(C[n+]1ccc(N(C)C)cc1)[C@@H]1CC[C@]2(COC(=O)C[n+]3ccc(N(C)C)cc3)CC[C@]3(C)[C@H](CC[C@@H]4[C@@]5(C)CC[C@H](OC(=O)C[n+]6ccc(N(C)C)cc6)C(C)(C)[C@@H]5CC[C@]43C)[C@@H]12.[Br-].[Br-].[Br-]`, the result in [1], in series [19] and in series [7] was Active. For the same compound, the Activity is 27.8% in series [2]; 46.5% in series [3]; 225 mV in [5]; 226 mV in series [6]; 36% in [8]; 42.8% in [9]. Also, the Activity in series [10] came to 14.6%; in [11] it was 45.5%; in [12], 18.5%; in series [13] it was 232 mV; in [15], 30.3%; in [16] it was 228 mV. Besides, in series [17], the Activity entry is given as “Toxic”. Besides, the inhibition result in [4] was “Active”. For the same compound, the inhibition entry in series [14] was “inactive”. Besides, the result in series [21] was inactive.
For `C=C(C)[C@@H]1CC[C@]2(CO)CC[C@]3(C)[C@H](CC[C@@H]4[C@@]5(C)CC[C@H](OC(=O)C[n+]6ccc(N(C)C)cc6)C(C)(C)[C@@H]5CC[C@]43C)[C@@H]12.[Cl-]`, the result in series [1], in series [19] and in series [7] was Active. Also, the Activity in [2] came to 29.9%; in series [3], 45%; in [5], 222 mV; in series [6], 222 mV; in series [8] it was 38%; in series [9] it was 27.8%. In addition, the Activity stood at 23.5% in series [10]; 53% in [11]; 26.5% in [12]; 232 mV in series [13]; 36.2% in series [15]; 228 mV in series [16]. Further, in [17], the Activity entry is on record as “Toxic”. Also, the inhibition entry in series [14] was “inactive”. Also, the result in series [21] was inactive.
Consider `C=C(C)[C@@H]1CC[C@]2(COC(=O)C[n+]3ccc(N(C)C)cc3)CC[C@]3(C)[C@H](CC[C@@H]4[C@@]5(C)CC[C@H](O)C(C)(C)[C@@H]5CC[C@]43C)[C@@H]12`, for which the Activity in [2] is 27.8%; in [3] it was 31%; in [5] it was 225 mV; in [6] it was 225 mV; in series [8] it was 39%; in series [9] it was 28.8%. For the same compound, the Activity in [10] is 22.6%; in [11], 42%; in [12], 22.5%; in series [13] it was 226 mV; in [15], 28.5%; in [16], 224 mV. For the same compound, the outcome in [19] was Active. Further, the inhibition entry in [14] and in [22] was “Active” each time. For the same compound, the outcome in [21] was inactive.
